# Assay outcomes deposited in PubChem BioAssay by Broad Institute.
# DENV2 CPE: DENV2-induced cell death inhibition | DENV2-infected cells, cytopathic effect rescue, plate reader | CPE inhibition, % at 9.99 µM | 350,000 compounds, 1.7% hits | AID 651640; in the data active means CPE inhibition above about 20%, passing the limit was not always enough; inconclusive means no clear call, values can overlap the other calls; tested in BHK-21 cells;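 further: 0% = median of neutral control wells and 100% = median of positive control wells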
# rRNA inh HTS: inhibitors of bacterial rRNA selective over humanized ribosomes | E. coli WT GFP vs humanized-ribosome RFP mutants, fluorescence, 24 h; active compounds read low; DMSO median 0, no signal -100 | GFP signal change (wild-type ribosome), % (no concentration beside the values) | 350,000 compounds, 1.6% hits | AID 720706;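 active means significant combined selectivity score with lowered wild-type GFP, culture density cut under 30%, mutant RFP and density less affected; inactive means any of these conditions unmet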
# MLL AF4-AF9 inh: MLL-AF4/AF9 protein interaction inhibition | P42568 | AlphaScreen, biotin-AF4 peptide binding to FLAG-AF9 | inhibition, % at 10 µM | 350,000 compounds, 0.47% hits | AID 651704;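 active means every replicate reaching a set inhibition limit, whatever the replicate mean, cut at about 25% in these data; inconclusive means mean inhibition reaches that limit but some replicates miss it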;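 further: 0% = plate neutral control median and 100% = total signal loss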
# Target sequence (P42568 whole entry, looked up): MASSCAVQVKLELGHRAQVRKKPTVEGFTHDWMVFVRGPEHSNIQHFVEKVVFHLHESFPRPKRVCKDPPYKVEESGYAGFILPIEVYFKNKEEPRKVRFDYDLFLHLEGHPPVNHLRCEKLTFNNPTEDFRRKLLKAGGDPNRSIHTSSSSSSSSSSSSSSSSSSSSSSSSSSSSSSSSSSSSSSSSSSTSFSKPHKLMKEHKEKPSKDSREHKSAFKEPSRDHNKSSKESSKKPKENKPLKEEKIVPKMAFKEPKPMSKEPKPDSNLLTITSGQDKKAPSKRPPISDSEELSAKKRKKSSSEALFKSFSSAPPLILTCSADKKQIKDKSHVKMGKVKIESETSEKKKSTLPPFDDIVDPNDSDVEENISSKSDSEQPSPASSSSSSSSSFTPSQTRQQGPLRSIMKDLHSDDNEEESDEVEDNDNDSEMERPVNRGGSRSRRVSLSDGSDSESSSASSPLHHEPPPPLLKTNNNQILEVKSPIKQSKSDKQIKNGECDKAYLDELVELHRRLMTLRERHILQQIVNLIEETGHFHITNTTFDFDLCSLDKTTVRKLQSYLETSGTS
# Cneo AK release: Cryptococcus neoformans lysis via adenylate kinase release; C. neoformans lysis, adenylate kinase release luminescence, 4 h; normalised: neutral wells 0, clomiphene wells 100; lysis activity, % at 15 µM; 360,000 compounds, 0.2% hits;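 active means mean lysis activity across replicates of at least 80%, whatever share of replicates individually reach that level; inactive means mean lysis activity below 80%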
#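 Assay system: C. neoformans cells. Amount: yeast cell density of 5 × 10^6 cells/mL. Technique: AK luminescence. Buffer or medium: YPD. Times: static 4 h at 37 °C with compound, 1 h detection. Dosing: single-point compound dose. Read-out: lysis from increased AK signal.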
# S100A4 MyoIIA: inhibitors of human S100A4 binding to myosin IIA peptide; P26447; S100A4/TAMRA-MyoIIA peptide fluorescence polarization; inhibition, % at 10.7 µM; 360,000 compounds, 0.14% hits;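 active means mean inhibition of at least 70% across replicates, with every replicate also reaching that level; inconclusive means mean inhibition reaches 70% but some replicates fall short; inactive means mean inhibition below 70%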
# Target sequence (P26447 whole entry, looked up): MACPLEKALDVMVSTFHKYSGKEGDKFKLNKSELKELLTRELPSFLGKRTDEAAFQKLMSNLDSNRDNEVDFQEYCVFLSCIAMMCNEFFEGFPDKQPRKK
#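 Material: S100A4 monomer (human). Medium: Calcium-containing HEPES buffer, pH 7.2. Probe or stimulus: labelled myosin peptide probe, 5 nM. Compound dosing: one concentration per compound. Timing: polarization read 5 min after assay mix addition, stable 5–60 min. Benchmarks: DMSO as neutral control, TFP as positive control.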
# PfHsp90 yeast 2: inhibits growth of yeast expressing Plasmodium falciparum Hsp90; AID 504621; S. cerevisiae expressing PfHsp90, BacTiter-Glo ATP, 48 h; yeast lacking PDR1 and PDR3 efflux regulators; inhibition, % at 9.4 µM; 310,000 compounds, 0.32% hits;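 active means every replicate shows inhibition above about 80%, whatever the replicate mean, limit read from the data; inconclusive means mean inhibition reaches the set limit but some replicate falls short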;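 further: 0% = DMSO neutral controls and 100% = 20 µM radicicol positive controls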
# Active calls of the source: *; ? = inconclusive; . = not tested or not shown; + = active, no number; ! = repeats disagree. Rows were chosen to be rich in hits. Some 3.2% of all compounds tested hit in one or more screens of this group.
SMILES,DENV2 CPE,rRNA inh HTS,MLL AF4-AF9 inh,Cneo AK release,S100A4 MyoIIA,PfHsp90 yeast 2
COc1ccc2c3c([nH]c2c1)[C@@H](CO)N(C(=O)Nc1ccc(F)cc1)CC31CN(Cc2ccc(F)cc2)C1,32*,-60,4,.,-1,.
C[C@@H]1CN([C@H](C)CO)C(=O)c2cccc(NC(=O)C3CCOCC3)c2O[C@@H]1CN(C)Cc1ccc(C(=O)Nc2ccccc2N)cc1,47*,5,4,2,-29,.
C[C@@H]1CN([C@@H](C)CO)C(=O)c2cc(NS(=O)(=O)c3ccc(Cl)cc3)ccc2O[C@@H]1CN(C)Cc1ccc(C(=O)Nc2ccccc2N)cc1,17,-8,0,-1,-9,.
COc1ccc(NC(=O)N2CCC3(CC2)CN(C(=O)CN2CCOCC2)[C@@H](CO)c2[nH]c4cc(OC)ccc4c23)cc1,25*,0,-4,.,13,.
C[C@H](CO)N1C[C@H](C)[C@@H](CN(C)Cc2ccc3c(c2)OCO3)Oc2cc(Br)ccc2S1(=O)=O,12,-14,2,-1,-4,.
C[C@@H]1CCC[C@]2(O[C@@H](CCO)C[C@@H](O)[C@@H]2O)O1,34*,10,1,0,-12,.
CCO[C@@H]1OC(C(=O)NCc2nc3ccccc3[nH]2)=C[C@H](c2coc3ccccc3c2=O)[C@H]1CCCO,50*,-14,-3,1,-1,4
Cc1cc2n(n1)C(c1cn(-c3ccccc3)nc1C)Nc1ccccc1-2 (stereo not drawn),.,.,.,4,.,.
C=CCN1Cc2ccccc2C[C@@]2(COC(c3ccc(OCCCO)cc3)=N2)C1=O,24*,.,3,3,7,.
CC(C)CC#Cc1cnc2c(c1)C(=O)N([C@H](C)CO)C[C@@H](C)[C@H](CN(C)C(=O)c1ccccc1)O2,7,1,2,0,2,.
COc1cc2ccccc2cc1C(=O)NC1CCCC1,-4,-21*,-5,0,-1,0
CCOC(=O)N1CCN(C(=O)CN(C2CCCCC2)S(=O)(=O)c2ccc(F)cc2)CC1,.,.,.,.,.,6
Cc1cc(C)c2nc(N3CCC(C(=O)N4CCCC4)CC3)sc2c1,-1,-25*,5,3,-1,3
CCOC(=O)CSc1n[nH]c(=S)s1,4,0,-6,.,-5,10
C[C@@H]1CN([C@@H](C)CO)C(=O)c2cc(NS(=O)(=O)c3ccc(Cl)cc3)ccc2O[C@@H](C)CCCCO[C@H]1CN(C)S(=O)(=O)c1cccs1,36*,-5,-2,-1,10,.
O=C(NCCCCc1ccccc1)c1ccccc1Br,2,-36*,1,-1,-3,.
CC1=NOC(=O)/C1=C\c1ccc(-c2cc(Cl)ccc2Cl)o1,.,.,.,-2,.,2
C[C@@H]1CCCCO[C@@H](CN(C)C(=O)c2ccccc2)[C@@H](C)CN([C@H](C)CO)C(=O)c2cc(NC(=O)NC3CCCCC3)ccc2O1,-9,2,-2,-1,-5,.
CN(C)CCCNC(=O)[C@H]1[C@H](CO)[C@H]2Cn3c(cccc3=O)[C@H]2N1C(=O)Nc1ccccc1,-5,2,-2,-1,9,.
COc1ccc(S(=O)(=O)Nc2ccc3c(c2)C(=O)N([C@H](C)CO)C[C@@H](C)[C@H](CN(C)C(=O)Cc2ccccc2)OCCCC[C@H](C)O3)cc1,5,0,-1,-1,7,.
C[C@@H]1CN([C@@H](C)CO)C(=O)c2cc(C#Cc3cccc(F)c3)cnc2O[C@@H]1CN(C)Cc1ccccn1,-5,6,-9,3,-12,.
C[C@@H]1CN([C@H](C)CO)C(=O)c2cc(NS(=O)(=O)c3ccc(F)cc3)ccc2O[C@@H](C)CCCCO[C@@H]1CN(C)C(=O)c1ccccc1,3,2,-1,0,54,.
CCN(c1ccccc1)S(=O)(=O)c1ccc(OC)c(NC(=O)C2CCC2)c1,68*,.,-1,-1,-2,24
Cc1ccc2oc(-c3cccc(N)c3)nc2c1,.,-23*,-2,-5,-3,0
COc1ccc(NC(=O)N[C@H]2CC[C@H](CC(=O)NC3CCCCC3)O[C@@H]2CO)cc1,-6,-2,-2,0,10,.
SMILES,DENV2 CPE,rRNA inh HTS,MLL AF4-AF9 inh,Cneo AK release,S100A4 MyoIIA,PfHsp90 yeast 2
COc1cccc(CN2CC3(CN(C)C3)c3c([nH]c4cc(OC)ccc34)[C@H]2CO)c1,0,6,8,.,6,.
CC(=O)N1CC2(C1)[C@H](c1ccccc1)[C@@H](CO)N2Cc1ccccc1,24*,4,-1,.,4,.
S=c1[nH]nc(C(c2ccccc2)C2CCCCC2)o1 (stereo not drawn),4,-27*,-1,.,-5,5
O=C(C[C@@H]1CC[C@@H]2[C@H](COC[C@H](O)CN2C(=O)c2ccc(F)cc2)O1)NCCCN1CCOCC1,9,-2,-17,-4,-27,.
CCn1c(SCc2ccc(F)cc2)nc2c(c1=O)SCC2,-4,-31*,5,.,-4,-12
Cc1ccccc1-c1cc(C(=O)NCc2cccc(C(F)(F)F)c2)nn1CC1CC(c2cccc([N+](=O)[O-])c2)=NO1 (stereo not drawn),49*,7,-13,-4,-5,-2
COc1ccc(NC(=O)Nc2ccc3c(c2)C(=O)N([C@H](C)CO)C[C@@H](C)[C@H](CN(C)S(=O)(=O)c2ccc(Cl)cc2)O3)cc1,68*,-9,1,0,-17,.
COc1ccc(CN(C)C[C@@H]2Oc3ccc(NS(C)(=O)=O)cc3C(=O)N([C@H](C)CO)C[C@H]2C)cc1,25*,3,-3,0,5,.
CCOC(=O)C1CCN(c2ncnc3c(C)csc23)CC1,3,-25*,1,.,2,-43
CCCC#Cc1ccc([C@@H]2[C@@H](CO)N3CCCCN(Cc4ccncc4)C[C@H]23)cc1,47*,8,-10,-2,-10,.
Cn1c(/C(C#N)=C/Nc2ccccn2)nc2ccccc21,.,.,.,-1,.,2
COc1ccc2c3c([nH]c2c1)[C@H](CO)N(C(=O)Nc1cccc(F)c1)CC31CCN(CC2CC2)CC1,-2,6,12,.,-3,.
